Reference: ChEMBL document CHEMBL4382252, “1,4-Benzodioxane Lignans: An Efficient, Asymmetric Synthesis of Flavonolignans and Study of Neolignan Cytotoxicity and Antiviral Profiles” (J Nat Prod, 2018)
Values belong to the molecule of their own block, whether it stands above or below them.

Key:
[1] = (§1) Cytotoxicity against human Huh7.5.1 cells after 72 hrs by ATPlite assay; type: cell-based; settings: Huh7.5.1 cells
Outline: (§2)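 Compounds in DMSO added to cells at a range of concentrations. ATP measured by ATPlite after 72 h. DMSO held at 0.5% final in all wells, including controls. Triplicate per concentration. CC50 obtained by log-transforming doses and fitting a variable-slope four-parameter regression.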

Hepatitis C virus = experiment: Antiviral activity against HCV JFH-1 infected in human Huh7.5.1 cells assessed as reduction in NS3/NS5A expression by Western blot analysis; type: functional, organism-based, Hepacivirus hominis
Outline: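 Huh7.5.1 human hepatoma cells infected with HCV (JFH-1) at MOI 0.05 for 5 h; inoculum then replaced with fresh medium containing compound, three concentrations each. DMSO solvent control ≤0.5% final. Lysates run on SDS-PAGE and Western blotted for NS3 and NS5A, reprobed for actin as loading control. IC50 estimated from pixel intensity of viral protein bands.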

[2] = Selectivity index, ratio of CC50 for human Huh7.5.1 cells to IC50 for HCV JFH1 infected in human Huh7.5.1 cells; type: toxicity, cell-based; settings: for selectivity ratio: Huh7.5.1 cells, HCV JFH1-infected Huh7.5.1 cells, read-out: Ratio CC50/IC50
Huh7.5.1 = experiment: as §1; type: cell-based; settings: huh7.5.1, 72 h; outline: as §2
[3] = Hepatitis C virus, JFH-1, Huh-7.5.1

IC50 (Hepatitis C virus; [3]): 200 µM
Molecule: COc1cc([C@H]2Oc3cc(/C=C/CO)cc(OC)c3O[C@@H]2CO)cc(OC)c1O
CC50 at 72 h [1]: 464 µM
selectivity ratio [2]: 2.32

IC50 (Hepatitis C virus; [3]): 50 µM
Molecule: COc1cc([C@H]2Oc3cc(/C=C/CO)cc(OC)c3O[C@@H]2C)cc(OC)c1OC
CC50 at 72 h [1]: 129 µM
selectivity ratio [2]: 2.57

IC50 (Hepatitis C virus; [3]): 40 µM
Molecule: COc1cc([C@H]2Oc3cccc(OC)c3O[C@@H]2C)cc(OC)c1OC
CC50 at 72 h [1]: 50.2 µM
selectivity ratio [2]: 1.25

IC50 (Hepatitis C virus; [3]): 60 µM
Molecule: COc1cc(C2Oc3cc([C@H]4Oc5cc(O)cc(O)c5C(=O)[C@@H]4O)ccc3OC2CO)ccc1O (stereo not given in full) [SILIBININ]
CC50 at 72 h [1]: 80 µM
selectivity ratio [2]: 1.33

IC50 (Hepatitis C virus): 80 µM
Molecule: SILYMARIN
CC50 (Huh7.5.1): 100 µM
Ratio CC50/IC50 [2]: 1.25

More lines, now with the values behind:

Molecule: C=CCc1cc(OC)c2c(c1)O[C@H](c1cc(OC)c(OC)c(OC)c1)[C@@H](C)O2
CC50 at 72 h [1]: 36.2 µM
IC50 (Hepatitis C virus; [3]): 30 µM
selectivity ratio [2]: 1.21

Molecule: C=CCc1cc(OC)c2c(c1)O[C@H](c1ccc3c(c1)OCO3)[C@@H](C)O2
CC50 at 72 h [1]: > 125 µM
IC50 (Hepatitis C virus; [3]): 20 µM
selectivity ratio [2]: > 6.25

Molecule: COc1cc([C@H]2Oc3cc(/C=C/C=O)cc(OC)c3O[C@@H]2C)cc(OC)c1OC
CC50 at 72 h [1]: 47.6 µM
IC50 (Hepatitis C virus; [3]): 25 µM
selectivity ratio [2]: 1.91

Molecule: COc1cc([C@H]2Oc3cc([C@H]4Oc5cc(O)cc(O)c5C(=O)[C@@H]4O)ccc3O[C@@H]2CO)ccc1O [SILYBIN A]
CC50 at 72 h [1]: 80 µM
IC50 (Hepatitis C virus; [3]): 50 µM
selectivity ratio [2]: 1.6

Molecule: COc1cc([C@@H]2Oc3cc([C@H]4Oc5cc(O)cc(O)c5C(=O)[C@@H]4O)ccc3O[C@H]2CO)ccc1O [SILYBIN B]
CC50 at 72 h [1]: 68.7 µM
IC50 (Hepatitis C virus; [3]): 50 µM
selectivity ratio [2]: 1.37
